Measured values from different studies.
Protocols differ between the studies behind these lines.
Target: Mitogen-activated protein kinase 1 (MAPK1, Homo sapiens, UniProt P28482)

C[C@@H](O)[C@H](N)C(=O)N1CCC[C@H]1C(=O)N1CCC[C@H]1C(=O)N[C@H](C(N)=O)[C@@H](C)O  inhibition (enzyme activity, inhibitor; 30 µM): -2%
C#Cc1n[nH]c2c(-c3cn([C@@H](C)c4ccccc4)c(=O)[nH]c3=O)cc(F)cc12  inhibition (enzyme activity, inhibitor; 0.1 µM): 0.5%
COc1ncccc1-c1cnn2ccc(N3CCN(C(=O)OC(C)C)CC3)nc12  remaining binding (binding, competition with immobilised ligand; 1 µM): 100%
Cn1cc(-c2cc(F)cc(N3CCn4c(cc5c4CCCC5)C3=O)c2CO)cc(Nc2ccc(N3CCN(C4COC4)CC3)cn2)c1=O  inhibition (enzyme activity, inhibitor; 0.1 µM): 4%
Cn1cncc1[C@@](O)(COc1ccc(C#N)cc1-c1ccc(OC(F)(F)F)cc1)c1ccc(C#N)cc1  remaining binding (cell-free assay, competition with immobilised ligand; 1 µM): 91%
CNC1(c2ccccc2Cl)CCCCC1=O (racemic)  inhibition (enzyme activity, inhibitor; 30 µM): 2%
C#Cc1n[nH]c2c(-c3cn(C(C)c4ccccn4)c(=O)[nH]c3=O)cc(F)cc12 (stereo not drawn)  inhibition (enzyme activity, inhibitor; 1 µM): 7.2%
CC(C)(C)c1cc(C=C(C#N)C#N)cc(Br)c1O  remaining activity (enzyme activity, inhibitor; 0.5 µM): 91.3%
Cc1nn(C)cc1-c1nc2c(N3CCN(Cc4ccc(Cl)cc4)CC3)c(Cl)cnc2[nH]1  remaining binding (binding, competition with immobilised ligand; 1 µM): 100%
N#CC1(c2ccccn2)CCN(Cc2cc(C(=O)O)c(=O)n3ccccc23)CC1  remaining binding (cell-free assay, competition with immobilised ligand; 1 µM): 100%
Nc1ncc(-c2nc(N3CCOCC3)nc(N3CCOCC3)n2)c(C(F)F)n1  remaining binding (binding, competition with immobilised ligand; 10 µM): 98%
Cn1cc(-c2cccc(N3CCc4c(sc5c4CC(C)(C)C5)C3=O)c2CO)cc(Nc2ccncn2)c1=O  inhibition (enzyme activity, inhibitor; 1 µM): -1%
O=c1[nH]c2ccccc2n1C1CCN(Cc2ccc(-c3[nH]c4cc5ncnc5cc4nc3-c3ccccc3)cc2)CC1  remaining signal (cell-free assay; 0.5 µM): 112%
O=C(Nc1cccnn1)N1CCN([C@@H]2CCOc3cc(C(F)(F)F)ccc32)CC1  inhibition (enzyme activity, inhibitor; 20 µM): -4%
Cc1ncc(C)n2nc(/C=C/c3nc(N4CCCC4)cc(N4CCOCC4)n3)nc12  inhibition (enzyme activity, inhibitor; 10 µM): 7%
